Reference: ChEMBL document CHEMBL2086353, “Design, synthesis and structure-activity relationship of novel inhibitors against H5N1 hemagglutinin-mediated membrane fusion” (Eur J Med Chem, 2012)
Active and inactive are the calls of the source. The rule behind the calls is not given here.

test system: Influenza A virus; assay: Antiviral activity against Influenza A virus (A/Thailand/Kan353/2004(H5N1)) assessed as inhibition of viral infection; format: functional, organism-based

`O=C(NCCN1CCCCC1)c1cc(F)cc(C(F)(F)F)c1` gave an IC50 of 27 µM.

test system: not listed separately; assay: Inhibition of Influenza A virus (A/Anhui/1/2005(H5N1)) hemagglutininin-mediated membrane fusion assessed as inhibition of H5N1 pesudovirus infection of MDCK cells using A/Anhui/1/2005(H5N1) hemagglutinin plasmid and NA plasmid from N1 subtype strain A/Thailand/Kan353/ 2004 infected in 293T cells by luciferase reporter gene assay; format: cell-based
Summary of the method: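 MDCK target cells grown in DMEM with glutamine and 10% FCS. Compound at indicated concentrations preincubated with H5N1 HA/NA-pseudotyped luciferase-reporter particles (1 ng p24/well) for 30 min at 37 °C. Mixture then added to cells for 48 h. Cells PBS-washed and lysed, and luciferase activity read on a luminometer.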

`O=C(NCCc1cccs1)c1cncc(Br)c1` and `O=C(NCCc1cccs1)c1cncc(Cl)c1` are within 1.5-fold of each other in IC50: 7.61 µM for the first, 9.2 µM for the second.

`O=C(NCCN1CCCCC1)c1cc(F)cc(C(F)(F)F)c1` and `O=C(NCCN1CCCC1)c1cc(F)cc(C(F)(F)F)c1` are within 1.5-fold of each other in IC50: 0.37 µM for the first, 0.38 µM for the second.

First: O=C(NCCc1ccccc1)c1cc(C(F)(F)F)cc(C(F)(F)F)c1
Second: O=C(NCCc1ccccc1)c1cc(F)cc(C(F)(F)F)c1
The IC50 of the first is 7.5-fold higher: 2.47 µM for the first, 0.33 µM for the second. The second is the more potent here.

Going from `O=C(NC1CCCCC1)c1cccc(C(F)(F)F)c1` to `O=S(=O)(NCCN1CCCCC1)c1cccc(C(F)(F)F)c1`, the IC50 rises from 7.8 µM to 54.9 µM (7-fold).

First: O=C(NCCN1CCOCC1)c1cc(C(F)(F)F)cc(C(F)(F)F)c1
Second: O=C(NCCN1CCCC1)c1cc(C(F)(F)F)cc(C(F)(F)F)c1
The IC50 of the first is 5.8-fold higher: 9.89 µM for the first, 1.71 µM for the second.

`CC(NC(=O)c1cc(F)cc(C(F)(F)F)c1)c1ccc2ccccc2c1` (stereo unspecified) and `CC(NC(=O)c1cc(C(F)(F)F)cc(C(F)(F)F)c1)c1ccc2ccccc2c1` (stereo unspecified) are within 1.5-fold of each other in IC50: 49 µM for the first, 40.8 µM for the second.

Going from `O=C(NCCN1CCCC1)c1cc(O)c(O)cc1O` to `O=C(NCCN1CCCCC1)c1cncc(Cl)c1`, the IC50 falls from 41.5 µM to 6.25 µM (6.6-fold).

Compared with `O=C(OCCN1CCCCC1)c1cc(F)cc(C(F)(F)F)c1`, `O=C(NCCN1CCCCC1)c1cc(C(F)(F)F)cc(C(F)(F)F)c1` is 24-fold lower in IC50: 61.2 µM for the first, 2.51 µM for the second.

Compared with `O=C(NCc1ccncc1)c1cc(F)cc(C(F)(F)F)c1`, `O=C(NCCc1cccs1)c1cc(F)cc(C(F)(F)F)c1` is 2.5-fold lower in IC50: 0.56 µM for the first, 0.22 µM for the second.

`CN1CCN(CCCNC(=O)c2cc(F)cc(C(F)(F)F)c2)CC1` and `CN1CCN(CCCNC(=O)c2cc(C(F)(F)F)cc(C(F)(F)F)c2)CC1` are within 1.5-fold of each other in IC50: 84.3 µM for the first, 66.6 µM for the second.

Going from `O=C(NCCN1CCOCC1)c1cc(F)cc(C(F)(F)F)c1` to `O=C(NCCOC(=O)c1cc(F)cc(C(F)(F)F)c1)c1cc(F)cc(C(F)(F)F)c1`, the IC50 rises from 1.22 µM to 60 µM (49-fold). The first is the more potent here.

First: O=C(NCCc1cccs1)c1cccc(C(F)(F)F)c1
Second: O=C(NCCc1ccccc1)c1cccc(C(F)(F)F)c1
The IC50 of the first is 18-fold lower: 4.33 µM for the first, 80 µM for the second. The first is the more potent here.

`O=C(NCCc1cccs1)c1cc(C(F)(F)F)cc(C(F)(F)F)c1` and `O=C(NCc1cccnc1)c1cc(C(F)(F)F)cc(C(F)(F)F)c1` are within 1.5-fold of each other in IC50: 2.44 µM for the first, 2.46 µM for the second.

Work on `O=C(NCCN1CCCCC1)c1cncc(Br)c1` yielded an IC50 of 5.13 µM.

test system: MDCK; assay: Inhibition of Vesicular stomatitis virus G hemagglutininin-mediated membrane fusion assessed as inhibition of […] infection of MDCK cells by luciferase reporter gene assay; format: cell-based
Summary of the method: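 Specificity control: VSV-G-pseudotyped luciferase-reporter particles replace the H5N1 pseudovirus. Compound preincubated with particles (1 ng p24/well) for 30 min at 37 °C, then added to MDCK cells (DMEM, 10% FCS) for 48 h. Lysate luciferase read on a luminometer.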

In the case of `O=C(NCc1ccncc1)c1cc(F)cc(C(F)(F)F)c1`, the inhibition is reported as “inactive”.
In the case of `O=C(NCCN1CCCC1)c1cc(F)cc(C(F)(F)F)c1`, the inhibition is reported as “inactive”.
With `O=C(NCCc1cccs1)c1cc(F)cc(C(F)(F)F)c1` the inhibition was “inactive”.
